According to ChEMBL document CHEMBL2146383, “Identification of an Orally Bioavailable, Potent, and Selective Inhibitor of GlyT1” (ACS Med Chem Lett, 2010):
The source made the active and inactive calls.

Experiments:
[1] = molecular target: T1, Sodium- and chloride-dependent glycine transporter 1 (Homo sapiens, UniProt P48067); experiment: Inhibition of human GlyT1a after 15 mins
T1 sequence (P48067 whole entry): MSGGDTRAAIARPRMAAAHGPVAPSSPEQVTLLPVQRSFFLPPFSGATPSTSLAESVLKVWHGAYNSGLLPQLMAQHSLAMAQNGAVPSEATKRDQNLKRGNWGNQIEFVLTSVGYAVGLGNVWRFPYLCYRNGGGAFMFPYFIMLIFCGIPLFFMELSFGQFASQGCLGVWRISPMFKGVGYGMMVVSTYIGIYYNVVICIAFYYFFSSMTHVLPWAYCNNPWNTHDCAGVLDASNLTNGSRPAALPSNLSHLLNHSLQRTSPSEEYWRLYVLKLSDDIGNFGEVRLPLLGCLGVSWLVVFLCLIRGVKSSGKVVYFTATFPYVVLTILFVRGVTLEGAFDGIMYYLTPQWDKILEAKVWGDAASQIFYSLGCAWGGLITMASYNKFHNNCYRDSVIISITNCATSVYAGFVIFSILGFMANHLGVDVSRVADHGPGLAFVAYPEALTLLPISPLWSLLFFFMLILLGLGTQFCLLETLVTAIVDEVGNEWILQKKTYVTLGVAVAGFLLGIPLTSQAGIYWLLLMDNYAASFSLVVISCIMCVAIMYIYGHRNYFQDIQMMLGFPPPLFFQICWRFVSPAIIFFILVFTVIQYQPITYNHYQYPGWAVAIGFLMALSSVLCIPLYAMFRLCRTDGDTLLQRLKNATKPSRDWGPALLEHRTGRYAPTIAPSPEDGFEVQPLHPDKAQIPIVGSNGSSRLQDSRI
Method in brief: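 Human GlyT1, hGlyT1a isoform; IC50 taken as the average of at least two measurements.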

[2] = Metabolic stability in rat liver microsomes assessed as compound turnover at 1 uM after 15 mins; assay type: ADME, Microsome; conditions: read-out: Drug metabolism
Method in brief: (§1)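 Test compound at 1 μM incubated with human or rat liver microsomes (0.5 mg/mL protein) at 37 °C for 15 min; turnover measured.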

[3] = Metabolic stability in human liver microsomes assessed as compound turnover at 1 uM after 15 mins; assay type: ADME, Microsome; conditions: read-out: Drug metabolism; method in brief: as §1
[4] = Ratio of drug level in brain to plasma in rat at 10 mg/kg, po; assay type: ADME, organism-based; set-up: dose 10 mg/kg, route oral; conditions: read-out: BPR
[5] = molecular target: Cytochrome P450 2C9 (Homo sapiens, UniProt P11712); experiment: Inhibition of CYP2C9; assay type: ADME
Cytochrome P450 2C9, sequence (P11712 whole entry): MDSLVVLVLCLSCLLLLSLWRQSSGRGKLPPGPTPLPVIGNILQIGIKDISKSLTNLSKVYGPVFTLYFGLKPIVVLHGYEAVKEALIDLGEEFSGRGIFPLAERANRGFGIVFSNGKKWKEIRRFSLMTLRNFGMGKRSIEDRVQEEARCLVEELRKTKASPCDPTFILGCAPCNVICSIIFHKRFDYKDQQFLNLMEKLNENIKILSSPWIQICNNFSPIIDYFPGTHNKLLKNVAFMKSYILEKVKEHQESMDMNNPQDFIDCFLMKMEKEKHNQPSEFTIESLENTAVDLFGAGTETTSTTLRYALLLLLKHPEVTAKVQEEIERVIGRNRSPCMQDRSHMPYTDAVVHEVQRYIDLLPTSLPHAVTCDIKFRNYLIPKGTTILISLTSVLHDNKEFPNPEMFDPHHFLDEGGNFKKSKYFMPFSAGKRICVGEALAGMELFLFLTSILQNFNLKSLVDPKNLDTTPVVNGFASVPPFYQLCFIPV

[6] = molecular target: Cytochrome P450 3A4 (Homo sapiens, UniProt P08684); experiment: Inhibition of CYP3A4; assay type: ADME
Cytochrome P450 3A4, sequence (P08684 whole entry): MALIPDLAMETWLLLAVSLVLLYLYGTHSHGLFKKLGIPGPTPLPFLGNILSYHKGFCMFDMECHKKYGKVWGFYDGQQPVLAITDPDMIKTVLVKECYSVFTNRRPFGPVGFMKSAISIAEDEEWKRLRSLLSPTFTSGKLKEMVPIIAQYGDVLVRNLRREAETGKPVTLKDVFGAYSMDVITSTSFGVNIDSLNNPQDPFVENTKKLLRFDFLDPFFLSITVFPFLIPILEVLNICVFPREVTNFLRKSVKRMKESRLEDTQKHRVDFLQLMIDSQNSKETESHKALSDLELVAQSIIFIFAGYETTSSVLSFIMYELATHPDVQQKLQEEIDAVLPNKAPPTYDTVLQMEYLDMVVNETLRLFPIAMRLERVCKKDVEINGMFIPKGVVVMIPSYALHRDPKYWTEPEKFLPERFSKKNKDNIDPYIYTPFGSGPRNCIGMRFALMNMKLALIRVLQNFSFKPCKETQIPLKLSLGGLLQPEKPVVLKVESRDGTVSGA

[7] = tested on: Brain; experiment: Receptor occupancy at Glyt1 in rat brain at 10 mg/kg, po; assay type: functional
[8] = molecular target: Cytochrome P450 2D6 (Homo sapiens, UniProt P10635); experiment: Inhibition of CYP2D6; assay type: ADME
Cytochrome P450 2D6, sequence (P10635 whole entry): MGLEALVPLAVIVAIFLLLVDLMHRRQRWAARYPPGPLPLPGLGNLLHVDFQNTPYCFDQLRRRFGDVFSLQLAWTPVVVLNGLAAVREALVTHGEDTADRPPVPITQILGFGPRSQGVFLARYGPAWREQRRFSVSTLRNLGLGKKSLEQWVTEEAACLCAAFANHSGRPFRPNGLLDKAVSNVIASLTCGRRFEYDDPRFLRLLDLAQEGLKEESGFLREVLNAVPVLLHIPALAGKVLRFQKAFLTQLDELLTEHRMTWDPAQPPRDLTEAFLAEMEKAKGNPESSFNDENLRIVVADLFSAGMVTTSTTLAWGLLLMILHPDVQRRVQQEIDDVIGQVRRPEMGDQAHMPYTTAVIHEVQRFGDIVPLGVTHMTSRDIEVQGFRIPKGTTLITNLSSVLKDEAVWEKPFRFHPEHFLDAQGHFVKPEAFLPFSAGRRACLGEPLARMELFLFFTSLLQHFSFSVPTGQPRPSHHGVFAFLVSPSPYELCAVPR

[9] = tested on: Plasma; experiment: Receptor occupancy at Glyt1 in rat plasma at 10 mg/kg, po; assay type: functional
[10] = Cmax in rat at 1 mg/kg, po and 1 mg/kg, iv; assay type: ADME, organism-based; conditions: in vivo
Method in brief: (§2)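 Rat PK: 1.0 mg/kg iv and po, oral arm as 0.5% methocel suspension; plasma Cl, Vd(ss), T1/2, F, Cmax (μM) and Tmax determined.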

[11] = tested on: Rattus norvegicus; experiment: Inhibition of GlyTl in rat frontal cortex assessed as increase extracellular glycine level after 3 mg/kg, po up to 4 hrs relative to baseline; assay type: functional; set-up: scale not given: the % may be the effect or the level left
Method in brief: (§3)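 Microdialysis probe placed in rat frontal cortex; extracellular glycine sampled up to 4 h after oral dosing at 3 or 20 mg/kg; peak glycine efflux given as % of basal level, mean ± SEM.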

[12] = Oral bioavailability in rat at 1 mg/kg; assay type: ADME, organism-based; conditions: in vivo; method in brief: as §2
[13] = organism: Mus musculus; experiment: Binding affinity to mouse P-gp
[14] = tested on: Rattus norvegicus; experiment: Covalent binding in rat at 20 mg/kg, po after 6 hrs; assay type: ADME, organism-based; set-up: dose 20 mg/kg, route oral; conditions: in vivo
Method in brief: (§4)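 Rats dosed orally at 20 mg/kg; liver and plasma proteins sampled 6 h postdose; covalently bound drug-derived material expressed as pmol equiv/mg protein.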

[15] = Half life in rhesus monkey at 1 mg/kg, po and 1 mg/kg, iv; assay type: ADME, organism-based, Macaca mulatta; conditions: in vivo
Method in brief: (§5)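 Rhesus monkey pharmacokinetics after 1.0 mg/kg by both iv and oral routes; reported parameters are Cl, Vd(ss), T1/2, F, Cmax (μM) and Tmax.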

[16] = tested on: Rattus norvegicus; experiment: Inhibition of PCP-induced cognitive deficit in extra dimensional shift in intra/extra dimensional rat model of executive function at 3 mg/kg, po; assay type: functional, organism-based; set-up: dose 3 mg/kg
Method in brief: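 Rats given subchronic PCP to impair attentional set shifting, then dosed 3 mg/kg po; all ID/ED discriminations run, with trials to criterion scored for the extra-dimensional shift; significance at p < 0.05 versus PCP and vehicle groups.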

[17] = Cmax in dog at 1 mg/kg, po and 1 mg/kg, iv; assay type: ADME, organism-based, Canis lupus familiaris; conditions: in vivo
Method in brief: (§6)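 Dog PK: single 1.0 mg/kg dose given iv and po; oral dosing in 0.5% methocel suspension. Clearance, Vd(ss), half-life, oral bioavailability (F), Cmax (μM) and Tmax derived from the plasma profiles.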

[18] = tested on: Rhesus monkey; experiment: Receptor plasma occupancy at Glyt1 in rhesus monkey pons assessed as inhibition of [18F]MK-6577 uptake administered as iv bolus plus infusion by PET imaging; assay type: functional, Macaca mulatta
Method in brief: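 Rhesus monkeys (~10 kg) sedated with ketamine 10 mg/kg im, induced with propofol 5 mg/kg iv, and maintained on propofol 0.4 mg/kg/min. Compound given iv as bolus plus infusion in EtOH:H2O:PEG400 (10:40:50); ~5 mCi [18F]MK-6577 injected 1 h into the infusion. Dynamic PET scans compared baseline and blockade uptake to derive an occupancy versus plasma concentration curve and plasma Occ50.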

[19] = Half life in rat at 1 mg/kg, po and 1 mg/kg, iv; assay type: ADME, organism-based; conditions: in vivo; method in brief: as §2
[20] = Half life in dog at 1 mg/kg, po and 1 mg/kg, iv; assay type: ADME, organism-based, Canis lupus familiaris; conditions: in vivo; method in brief: as §6
[21] = Oral bioavailability in dog at 1 mg/kg; assay type: ADME, organism-based, Canis lupus familiaris; conditions: in vivo; method in brief: as §6
[22] = Volume of distribution at steady state in dog at 1 mg/kg, po and 1 mg/kg, iv; assay type: ADME, organism-based, Canis lupus familiaris; conditions: in vivo, read-out: Vdss; method in brief: as §6
[23] = Clearance in rhesus monkey at 1 mg/kg, po and 1 mg/kg, iv; assay type: ADME, organism-based, Macaca mulatta; conditions: in vivo; method in brief: as §5
[24] = Clearance in rat at 1 mg/kg, po and 1 mg/kg, iv; assay type: ADME, organism-based; conditions: in vivo; method in brief: as §2
[25] = tested on: Rattus norvegicus; experiment: Inhibition of GlyTl in rat frontal cortex assessed as increase in extracellular glycine level at 20 mg/kg, po up to 4 hrs relative to baseline; assay type: functional; set-up: scale not given: the % may be the effect or the level left; method in brief: as §3
[26] = organism: Homo sapiens; experiment: Binding affinity to human P-gp
[27] = Tmax in rat at 1 mg/kg, po and 1 mg/kg, iv; assay type: ADME, organism-based; conditions: in vivo; method in brief: as §2
[28] = Clearance in dog at 1 mg/kg, po and 1 mg/kg, iv; assay type: ADME, organism-based, Canis lupus familiaris; conditions: in vivo; method in brief: as §6
[29] = Oral bioavailability in rhesus monkey at 1 mg/kg; assay type: ADME, organism-based, Macaca mulatta; conditions: in vivo; method in brief: as §5
[30] = Tmax in dog at 1 mg/kg, po and 1 mg/kg, iv; assay type: ADME, organism-based, Canis lupus familiaris; conditions: in vivo; method in brief: as §6
[31] = Volume of distribution at steady state in rat at 1 mg/kg, po and 1 mg/kg, iv; assay type: ADME, organism-based; conditions: in vivo, read-out: Vdss; method in brief: as §2
[32] = Cmax in rhesus monkey at 1 mg/kg, po and 1 mg/kg, iv; assay type: ADME, organism-based, Macaca mulatta; conditions: in vivo; method in brief: as §5
[33] = Tmax in rhesus monkey at 1 mg/kg, po and 1 mg/kg, iv; assay type: ADME, organism-based, Macaca mulatta; conditions: in vivo; method in brief: as §5
[34] = Volume of distribution at steady state in rhesus monkey at 1 mg/kg, po and 1 mg/kg, iv; assay type: ADME, organism-based, Macaca mulatta; conditions: in vivo, read-out: Vdss; method in brief: as §5
[35] = tested on: Plasma; experiment: Covalent binding affinity in rat plasma at 20 mg/kg, po after 6 hrs; assay type: ADME, organism-based; set-up: dose 20 mg/kg, route oral; conditions: in vivo; method in brief: as §4
[36] = tested on: Liver; experiment: Covalent binding affinity at liver protein in rat at 20 mg/kg, po after 6 hrs; assay type: ADME, organism-based; set-up: dose 20 mg/kg, route oral; conditions: in vivo; method in brief: as §4

CCS(=O)(=O)[C@H]1CC[C@](CNC(=O)c2ccc(Cl)cc2Cl)(CC2CC2)CC1
IC50 [1]: 132 nM

Cc1cc(S(=O)(=O)[C@H]2CC[C@@](CNC(=O)c3ccc(Cl)cc3Cl)(CC3CC3)CC2)no1
metabolised at 0.25 h, 1 µM [2]: 51%
IC50 [1]: 8.6 nM
metabolised at 0.25 h, 1 µM [3]: 35%

CS(=O)(=O)[C@H]1CC[C@](CNC(=O)c2ccc(Cl)cc2Cl)(CC2CC2)CC1
IC50 [1]: 3330 nM

Cn1cc(S(=O)(=O)[C@H]2CC[C@@](CNC(=O)c3ccc(Cl)cc3Cl)(CC3CC3)CC2)nn1
Kp [4]: 0.1

Cc1nnc(S(=O)(=O)[C@H]2CC[C@@](CNC(=O)c3ccc(Cl)cc3Cl)(CC3CC3)CC2)s1
IC50 [1]: 3330 nM

O=C(NC[C@]1(CC2CC2)CC[C@@H](S(=O)(=O)c2cnn[nH]2)CC1)c1ccc(Cl)cc1Cl
IC50 [5]: 10 nM
IC50 [1]: 3000 nM

Cn1cc(S(=O)(=O)[C@H]2CC[C@](CNC(=O)c3ccc(Cl)cc3Cl)(CC3CC3)CC2)nn1
IC50 [6]: > 10000 nM
IC50 [5]: > 10000 nM
Occ50 [7]: 0.2 µM
IC50 [8]: > 10000 nM
Kp [4]: 0.16
Occ50 [9]: 1.2 µM

CCCS(=O)(=O)[C@H]1CC[C@](CNC(=O)c2ccc(Cl)cc2Cl)(CC2CC2)CC1
metabolised at 0.25 h, 1 µM [2]: 53%
IC50 [1]: 36.9 nM
metabolised at 0.25 h, 1 µM [3]: 55%

O=C(NC[C@]1(CC2CC2)CC[C@H](S(=O)(=O)CC2CCC2)CC1)c1ccc(Cl)cc1Cl
IC50 [1]: 629 nM

CCS(=O)(=O)[C@H]1CC[C@@](CNC(=O)c2ccc(Cl)cc2Cl)(CC2CC2)CC1
IC50 [1]: 1320 nM

Cc1cc(S(=O)(=O)[C@H]2CC[C@](CNC(=O)c3ccc(Cl)cc3Cl)(CC3CC3)CC2)no1
metabolised at 0.25 h, 1 µM [2]: 41%
IC50 [1]: 7.3 nM
metabolised at 0.25 h, 1 µM [3]: 40%

O=C(NC[C@]1(CC2CC2)CC[C@H](S(=O)(=O)c2c[nH]nn2)CC1)c1ccc(Cl)cc1Cl
inhibition (INH) [5]: Active
IC50 [1]: 3000 nM

CCCS(=O)(=O)[C@H]1CC[C@@](CNC(=O)c2ccc(Cl)cc2Cl)(CC2CC2)CC1
IC50 [1]: 1630 nM

Cc1ccc(S(=O)(=O)[C@H]2CC[C@@](CNC(=O)c3ccc(Cl)cc3Cl)(CC3CC3)CC2)nn1
metabolised at 0.25 h, 1 µM [2]: 40%
IC50 [1]: 29 nM
metabolised at 0.25 h, 1 µM [3]: 35%

O=C(NC[C@]1(CC2CC2)CC[C@H](S(=O)(=O)CC2CC2)CC1)c1ccc(Cl)cc1Cl
Cmax [10]: 140 nM
Activity [11]: 151%
bioavailability [12]: 65%
Activity [13]: inactive
PB [14]: < 25 pmolequiv/mg
metabolised at 0.25 h, 1 µM [2]: 40%
half-life [15]: 1.5 h
inhibition [16]: Active
Cmax [17]: 1390 nM
Occ50 [18]: 120 nM
half-life [19]: 2.4 h
half-life [20]: 10 h
bioavailability [21]: 48%
Vd [22]: 3.1 L/kg
clearance [23]: 24 mL/min/kg
clearance [24]: 36 mL/min/kg
Kp [4]: 2.3
Activity [25]: 184%
Activity [26]: inactive
Tmax [27]: 0.8 h
clearance [28]: 4.9 mL/min/kg
Occ50 [9]: 0.35 µM
bioavailability [29]: 2%
IC50 [1]: 29 nM
Tmax [30]: 1 h
Vd [31]: 4.1 L/kg
Cmax [32]: 40 nM
Tmax [33]: 2.7 h
Vd [34]: 2.3 L/kg
metabolised at 0.25 h, 1 µM [3]: 35%

CCS(=O)(=O)N1CCC(CNC(=O)c2ccc(Cl)cc2Cl)(CC2CC2)CC1
Activity [35]: 214 pmolequiv/mg
IC50 [1]: 26 nM
PB [36]: 153 pmolequiv/mg
